Assays:
Pseudomonas aeruginosa [1] = assay: Antibacterial activity against Pseudomonas aeruginosa ATCC 27853 after 18 hrs by broth microdilution method; type: functional; details: ATCC 27853, 18 h
In short: (§1)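 Broth microdilution per CLSI in cation-adjusted Mueller-Hinton broth. 100 µL inoculum (~10^6 cfu/mL in CaMHB) mixed with 100 µL CaMHB containing compound, 0 to 128 µM. Incubated 18 h at 37 °C. MIC taken as the lowest concentration with no visible growth. Polymyxin B served as positive control. Isolates were stored at -80 °C in tryptone soy broth with 20% glycerol.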

[2] = Selectivity index, ratio of CC50 for human HepG2 cells in presence of 1% FBS to MIC for Pseudomonas aeruginosa isolate 912; type: toxicity; details: read-out: Selectivity Index
In short: (§2)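 Selectivity index is CC50 (1% FBS) divided by MIC. […] They then got compound at 300 to 0.14 µM (3-fold steps) for 24 h at 37 °C, 5% CO2. Resazurin (10 µM, 2 h) was read at ex/em 560/590 in duplicate wells. For MIC, CLSI broth microdilution was run in CaMHB with ~10^6 cfu/mL inoculum and 0–128 µM compound.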

Staphylococcus aureus [3] = assay: Antibacterial activity against methicillin-resistant Staphylococcus aureus ATCC 43300 after 18 hrs by broth microdilution method; type: functional; details: ATCC 43300, 18 h; in short: as §1
[4] = Selectivity index, ratio of CC50 for human HepG2 cells in presence of 1% FBS to MIC for Pseudomonas aeruginosa QLD PSA 1; type: toxicity; details: read-out: Selectivity Index; in short: as §2
Acinetobacter baumannii [5] = assay: Antibacterial activity against Acinetobacter baumannii isolate 07AC-336 after 18 hrs by broth microdilution method; type: functional; details: isolate 07AC-336, 18 h; in short: as §1
Pseudomonas aeruginosa [6] = assay: Antibacterial activity against Pseudomonas aeruginosa QLD PSA 1 after 18 hrs by broth microdilution method; type: functional; details: QLD PSA 1, 18 h; in short: as §1
Pseudomonas aeruginosa [7] = assay: Antibacterial activity against Pseudomonas aeruginosa isolate 912 after 18 hrs by broth microdilution method; type: functional; details: isolate 912, 18 h; in short: as §1
[8] = Selectivity index, ratio of CC50 for human HepG2 cells in presence of 1% FBS to MIC for Escherichia coli N2381; type: toxicity; details: read-out: Selectivity Index
Acinetobacter baumannii [9] = assay: Antibacterial activity against Acinetobacter baumannii ATCC 17978 col10 after 18 hrs by broth microdilution method; type: functional; details: ATCC 17978 col10, 18 h; in short: as §1
[10] = Selectivity index, ratio of CC50 for human HepG2 cells in presence of 1% FBS to MIC for Mycobacterium tuberculosis H37Rv ATCC 25618; type: toxicity; details: read-out: Selectivity Index
Klebsiella pneumoniae [11] = assay: Antibacterial activity against Klebsiella pneumoniae ATCC 13883 after 18 hrs by broth microdilution method; type: functional; details: ATCC 13883, 18 h; in short: as §1
Staphylococcus aureus [12] = assay: Antibacterial activity against vancomycin-intermediate Staphylococcus aureus ATCC 700698 after 18 hrs by broth microdilution method; type: functional; details: ATCC 700698, 18 h; in short: as §1
[13] = Selectivity index, ratio of CC50 for human HepG2 cells in presence of 1% FBS to MIC for Acinetobacter baumannii isolate 246-01-C; type: toxicity; details: read-out: Selectivity Index
Klebsiella pneumoniae [14] = assay: Antibacterial activity against Klebsiella pneumoniae isolate M320445 after 18 hrs by broth microdilution method; type: functional; details: isolate M320445, 18 h; in short: as §1
[15] = Selectivity index, ratio of CC50 for human HepG2 cells in presence of 1% FBS to MIC for methicillin-resistant Staphylococcus aureus ATCC 43300; type: toxicity; details: read-out: Selectivity Index; in short: as §2
[16] = Selectivity index, ratio of CC50 for human HepG2 cells in presence of 1% FBS to MIC for vancomycin-resistant Enterococcus faecium ATCC 700221; type: toxicity; details: read-out: Selectivity Index; in short: as §2
[17] = Selectivity index, ratio of CC50 for human HepG2 cells in presence of 1% FBS to MIC for Acinetobacter baumannii isolate 07AC-336; type: toxicity; details: read-out: Selectivity Index
Enterococcus faecium = assay: Antibacterial activity against vancomycin-resistant Enterococcus faecium ATCC 700221 after 18 hrs by broth microdilution method; type: functional; details: ATCC 700221, 18 h; in short: as §1
[18] = Selectivity index, ratio of CC50 for human HepG2 cells in presence of 1% FBS to MIC for Klebsiella pneumoniae isolate M320445; type: toxicity; details: read-out: Selectivity Index
[19] = Selectivity index, ratio of CC50 for human HepG2 cells in presence of 1% FBS to MIC for Escherichia coli N4149; type: toxicity; details: read-out: Selectivity Index
[20] = Selectivity index, ratio of CC50 for human HepG2 cells in presence of 1% FBS to MIC for Escherichia coli N11281; type: toxicity; details: read-out: Selectivity Index
[21] = Selectivity index, ratio of CC50 for human HepG2 cells in presence of 1% FBS to MIC for Acinetobacter baumannii ATCC 17978; type: toxicity; details: read-out: Selectivity Index
[22] = tested on: Mycobacterium tuberculosis; assay: Antimycobacterial activity against Mycobacterium tuberculosis H37Rv ATCC 25618 after 7 days by resazurin dye based assay; type: functional; details: H37Rv ATCC 25618, 168 h
In short: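 H37Rv grown at 37 °C in 7H9 with 10% ADC, 0.5% glycerol and 0.02% tyloxapol. Compounds serially diluted in water, 0 to 10 µM, in triplicate. Culture adjusted to OD600 0.001 and incubated 7 days at 37 °C. Resazurin (0.05% w/v) added for 4-24 h and fluorescence read at 590 nm. MIC is the lowest concentration giving complete growth inhibition versus untreated. Rifampicin served as control.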

Acinetobacter baumannii [23] = assay: Antibacterial activity against Acinetobacter baumannii ATCC 19606 col10 after 18 hrs by broth microdilution method; type: functional; details: ATCC 19606 = CIP 70.34 = JCM 6841 col10, 18 h; in short: as §1
Escherichia coli = assay: Antibacterial activity against Escherichia coli N11281 after 18 hrs by broth microdilution method; type: functional; details: N11281, 18 h; in short: as §1
[24] = Selectivity index, ratio of CC50 for human HepG2 cells in presence of 1% FBS to MIC for Pseudomonas aeruginosa isolate M146201; type: toxicity; details: read-out: Selectivity Index; in short: as §2
[25] = Cytotoxicity against human HepG2 cells after 24 hrs in presence of 1% FBS by resazurin dye based assay; type: cell-based
In short: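 HepG2 cells seeded at 4000/well in DMEM with 1% FBS and allowed to attach for 24 h at 37 °C, 5% CO2. Compounds added from 300 to 0.14 µM in 3-fold steps and incubated 24 h. 10 µM resazurin added for 2 h, fluorescence read at ex/em 560/590. Percent viability computed relative to untreated and negative controls, duplicate wells.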

[26] = Selectivity index, ratio of CC50 for human HepG2 cells in presence of 1% FBS to MIC for Klebsiella pneumoniae isolate 248-33-D; type: toxicity; details: read-out: Selectivity Index
Staphylococcus aureus [27] = assay: Antibacterial activity against vancomycin-resistant Staphylococcus aureus ATCC 700699 after 18 hrs by broth microdilution method; type: functional; details: ATCC 700699, 18 h; in short: as §1
[28] = Selectivity index, ratio of CC50 for human HepG2 cells in presence of 1% FBS to MIC for Klebsiella pneumoniae ATCC 13883; type: toxicity; details: read-out: Selectivity Index
Pseudomonas aeruginosa [29] = assay: Antibacterial activity against Pseudomonas aeruginosa isolate M146201 after 18 hrs by broth microdilution method; type: functional; details: isolate M146201, 18 h; in short: as §1
[30] = Selectivity index, ratio of CC50 for human HepG2 cells in presence of 1% FBS to IC50 for CQ-sensitive GFP-fused Plasmodium falciparum D10; type: toxicity; details: read-out: Ratio IC50

SMILES | MIC (Pseudomonas aeruginosa [1]) | selectivity ratio [2] | MIC (Staphylococcus aureus [3]) | selectivity ratio [4] | MIC (Acinetobacter baumannii [5]) | MIC (Pseudomonas aeruginosa [6]) | MIC (Pseudomonas aeruginosa [7]) | selectivity ratio [8] | MIC (Acinetobacter baumannii [9]) | selectivity ratio [10] | MIC (Klebsiella pneumoniae [11]) | MIC (Staphylococcus aureus [12]) | selectivity ratio [13] | MIC (Klebsiella pneumoniae [14]) | selectivity ratio [15] | selectivity ratio [16] | selectivity ratio [17] | MIC (Enterococcus faecium) | selectivity ratio [18] | selectivity ratio [19] | further results
Clc1cccc2c1-c1ccccc1[I+]2 | < 0.27 µM | < 2.4 | 1.1 µM | 1.2 | < 0.27 µM | 0.54 µM | < 0.27 µM | 1.2 | < 0.27 µM | 2.4 | 4.3 µM | 2.3 µM | < 2.4 | 8.6 µM | 0.61 | < 2.4 | < 2.4 | < 0.27 µM | 0.08 | 1.2 | selectivity ratio [20]: 0.31; selectivity ratio [21]: < 2.4; MIC [22]: 0.28 µM; MIC (Acinetobacter baumannii [23]): < 0.27 µM; MIC (Escherichia coli): 2.2 µM; selectivity ratio [24]: 1.2; CC50 at 24 h [25]: 0.66 µM; selectivity ratio [26]: 0.08; MIC (Staphylococcus aureus [27]): 1.1 µM; selectivity ratio [28]: 0.15; MIC (Pseudomonas aeruginosa [29]): 0.54 µM; selectivity ratio [30]: 13
Fc1ccc2c(c1)-c1ccccc1[I+]2 | 18 µM | 5.3 | 4.5 µM | 0.67 | 9.1 µM | 18 µM | 2.2 µM | 0.67 | 0.56 µM | 41 | 18 µM | 18 µM | 2.7 | 18 µM | 2.7 | 2.7 | 1.3 | 4.5 µM | 0.67 | 0.33 | selectivity ratio [20]: 0.67; selectivity ratio [21]: 5.3; MIC [22]: 0.29 µM; MIC (Acinetobacter baumannii [23]): 2.2 µM; MIC (Escherichia coli): 18 µM; selectivity ratio [24]: 2.7; CC50 at 24 h [25]: 11.9 µM; selectivity ratio [26]: 0.67; MIC (Staphylococcus aureus [27]): 9.1 µM; selectivity ratio [28]: 0.67; MIC (Pseudomonas aeruginosa [29]): 4.5 µM; selectivity ratio [30]: 125
N#Cc1ccc2c(c1)[I+]c1ccccc1-2 | 35 µM | 0.75 | 4.4 µM | 0.37 | > 71 µM | 8.8 µM | 4.4 µM | 0.05 | 2.2 µM | 12 | 18 µM | 8.8 µM | 0.19 | 35 µM | 0.75 | 1.5 | > 0.05 | 2.2 µM | 0.09 | 0.05 | selectivity ratio [20]: 0.05; selectivity ratio [21]: 0.75; MIC [22]: 0.29 µM; MIC (Acinetobacter baumannii [23]): 2.2 µM; MIC (Escherichia coli): 71 µM; selectivity ratio [24]: 0.19; CC50 at 24 h [25]: 3.3 µM; selectivity ratio [26]: > 0.05; MIC (Staphylococcus aureus [27]): 8.8 µM; selectivity ratio [28]: 0.19; MIC (Pseudomonas aeruginosa [29]): 18 µM; selectivity ratio [30]: 62
COc1ccc2c(c1)-c1ccccc1[I+]2 | > 70 µM | 2.3 | 18 µM | 0.29 | 70 µM | 70 µM | 8.7 µM | > 0.29 | 4.4 µM | 19 | 70 µM | 35 µM | 0.58 | 70 µM | 1.5 | 4.6 | 0.29 | 4.4 µM | 0.29 | > 0.29 | selectivity ratio [20]: > 0.29; selectivity ratio [21]: 1.2; MIC [22]: 1.1 µM; MIC (Acinetobacter baumannii [23]): 8.7 µM; MIC (Escherichia coli): > 70 µM; selectivity ratio [24]: 0.29; CC50 at 24 h [25]: 20.2 µM; selectivity ratio [26]: > 0.29; MIC (Staphylococcus aureus [27]): 35 µM; selectivity ratio [28]: 0.29; MIC (Pseudomonas aeruginosa [29]): 70 µM; selectivity ratio [30]: 213
Fc1cccc2c1-c1ccccc1[I+]2 | 2.2 µM | 1 | 2.2 µM | 1 | 1.1 µM | 4.5 µM | 4.5 µM | 4.2 | < 0.28 µM | 16 | 4.5 µM | 2.2 µM | < 16 | 9 µM | 2.1 | 8.2 | 4.1 | 0.56 µM | 0.51 | 4.2 | selectivity ratio [20]: 1; selectivity ratio [21]: 8.2; MIC [22]: 0.29 µM; MIC (Acinetobacter baumannii [23]): 0.56 µM; MIC (Escherichia coli): 4.5 µM; selectivity ratio [24]: 4.1; CC50 at 24 h [25]: 4.6 µM; selectivity ratio [26]: 0.51; MIC (Staphylococcus aureus [27]): 2.2 µM; selectivity ratio [28]: 1; MIC (Pseudomonas aeruginosa [29]): 1.1 µM; selectivity ratio [30]: 96
COc1cccc2c1-c1ccccc1[I+]2 | > 70 µM | 0.55 | 35 µM | > 0.55 | 70 µM | > 70 µM | 70 µM | 0.55 | 35 µM | 8.8 | > 70 µM | 35 µM | 0.55 | 70 µM | 1.1 | 4.4 | 0.55 | 8.7 µM | 0.55 | > 0.55 | selectivity ratio [20]: > 0.55; selectivity ratio [21]: 1.1; MIC [22]: 4.4 µM; MIC (Acinetobacter baumannii [23]): 17 µM; MIC (Escherichia coli): > 70 µM; selectivity ratio [24]: > 0.55; CC50 at 24 h [25]: 38.3 µM; selectivity ratio [26]: > 0.55; MIC (Staphylococcus aureus [27]): 35 µM; selectivity ratio [28]: > 0.55; MIC (Pseudomonas aeruginosa [29]): > 70 µM; selectivity ratio [30]: 225
